The values below come from ChEMBL document CHEMBL1138024, “Aryl urea analogs with broad-spectrum antibacterial activity” (Bioorg Med Chem Lett, 2004).

As usually defined, the MIC is the least concentration at which growth counts as inhibited. Usually CC50 stands for the concentration that lowers cell viability or growth by half. High values mean lower toxicity to the cells, low ones greater toxicity to the cells.

Holding throughout (assay type): functional
Assay [1] concerns Pseudomonas aeruginosa. In words: Minimum inhibitory concentration against Pseudomonas aeruginosa ATCC 25416.
The subject of assay [2] is Enterococcus faecalis. The assay is described as follows: Minimum inhibitory concentration against Enterococcus faecalis ATCC 29212; value ranges from 6-12 uM.
In assay [3] the test system is Streptococcus pyogenes. In words: Minimum inhibitory concentration against Streptococcus pyogenes ATCC 49399; value ranges from 3-6 uM.
The subject of assay [4] is Staphylococcus aureus. The assay is described as follows: Minimum inhibitory concentration against Staphylococcus aureus ATCC 13709; value ranges from 3-6 uM.
Assay [5] relates to Huh-7. In words: Cytotoxic concentration against Huh7 cells at 48 hours in MTT assay; value ranges from 50-100 uM. The conditions noted are these: Homo sapiens, Huh-7, 48 h. In general terms: Tetrazolium assays rely on reduction of a dye to a coloured formazan, in cell work by metabolically active cells.
For assay [6], the system named is Enterococcus faecium. In words: Minimum inhibitory concentration against Enterococcus faecium ATCC 6569; value ranges from 6-12 uM.
Assay [7] has as its system Escherichia coli. The assay is described as follows: Minimum inhibitory concentration against Escherichia coli ATCC 25922; value ranges from 12-25 uM.
The subject of assay [8] is Proteus vulgaris. In words: Minimum inhibitory concentration against Proteus vulgaris ATCC 8427; value ranges from 12-25 uM.
Assay [9] has as its system Staphylococcus aureus. The assay is described as follows: Minimum inhibitory concentration against Staphylococcus aureus ATCC 13709 (+4% BSA); value ranges from 25-50 uM. In a few lines:
(§1)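 Same microdilution MIC against S. aureus ATCC 13709, but with 4% bovine serum albumin in the wells. Compound in 0.5% DMSO in water, inoculum about 10³–10⁴ CFU/well, duplicates. Growth was read as A595 after 20–24 h at 37°C against a compound-free control. MIC is reported as the range between full inhibition and viable growth.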

Assay [10] concerns Klebsiella pneumoniae. In words: Minimum inhibitory concentration against Klebsiella pneumoniae ATCC 13383; value ranges from 3-6 uM.
Assay [11] relates to Staphylococcus aureus. The assay is described as follows: In vitro antibacterial activity against Staphylococcus aureus; value ranges from 3-6 uM.
Assay [12] concerns Staphylococcus aureus. In words: Minimum inhibitory concentration against Staphylococcus aureus ATCC 13709 (+4% BSA); value ranges from 12-25 uM. The procedure, abridged: as §1
The subject of assay [13] is Enterococcus faecium. The assay is described as follows: Minimum inhibitory concentration against Enterococcus faecium ATCC 6569.
The subject of assay [14] is Huh-7. The assay is described as follows: Cytotoxic concentration against Huh7 cells at 48 hours in MTT assay; value ranges from 12.5-25 uM. The conditions noted are these: Homo sapiens, Huh-7, 48 h.
In assay [15] the test system is Escherichia coli. The assay is described as follows: Minimum inhibitory concentration against Escherichia coli ATCC 25922; value ranges from 6-12 uM.
Assay [16] concerns Klebsiella pneumoniae. The assay is described as follows: Minimum inhibitory concentration against Klebsiella pneumoniae ATCC 13383; value ranges from 6-12 uM.
Assay [17] deals with Enterococcus faecalis. The assay is described as follows: Minimum inhibitory concentration against Enterococcus faecalis ATCC 29212; value ranges from 3-6 uM.
Assay [18] concerns Mus musculus. In words: In vivo antibacterial activity (Staphylococcus aureus) in a lethal murine model at a dose of 9.4 mg/kg; activity expressed as no. of mice alive/total tested; 2/10.
Assay [19] relates to Mus musculus. The assay is described as follows: In vivo antibacterial activity (Staphylococcus aureus) in a lethal murine model at a dose of 37.6 mg/kg; activity expressed as no. of mice alive/total tested; 3/10.
Assay [20] concerns Mus musculus. In words: In vivo antibacterial activity (Staphylococcus aureus) in a lethal murine model at a dose of 18.8 mg/kg; activity expressed as no. of mice alive/total tested; 4/10.
The subject of assay [21] is Mus musculus. In words: In vivo antibacterial activity (Staphylococcus aureus) in a lethal murine model at a dose of 75 mg/kg; activity expressed as no. of mice alive/total tested; 3/10.
Assay [22] deals with Mus musculus. The assay is described as follows: In vivo antibacterial activity (Staphylococcus aureus) in a lethal murine model at a dose of 4.6 mg/kg; activity expressed as no. of mice alive/total tested; 0/10.
Assay [23] relates to Enterococcus faecalis. The assay is described as follows: Minimum inhibitory concentration against Enterococcus faecalis ATCC 29212.
Assay [24] deals with Huh-7. The assay is described as follows: Cytotoxic concentration against Huh7 cells at 48 hours in MTT assay; value ranges from 25-50 uM. The following applies: Homo sapiens, Huh-7, 48 h.
The subject of assay [25] is Enterococcus faecium. In words: Minimum inhibitory concentration against Enterococcus faecium ATCC 6569; value ranges from 3-6 uM.
The subject of assay [26] is Staphylococcus aureus. The assay is described as follows: Minimum inhibitory concentration against Staphylococcus aureus ATCC 13709 (+4% BSA); value ranges from 50-100 uM. The procedure, abridged: as §1

SMILES strings stand for the structures. Converted amounts (≈) assume the structure as drawn. A value given as a limit tells only on which side of the number the result lay.

For `CCOc1c(Br)cc(Br)cc1CNCCCNC(=O)Nc1ccc(C(F)(F)F)cc1`, the MIC was more than 100 µM in [1]; 12 µM (≈ 6.64 µg/mL) in assay [2]; 6 µM (≈ 3.32 µg/mL) in [3]; 6 µM (≈ 3.32 µg/mL) in [4]; 12 µM (≈ 6.64 µg/mL) in [6]; 25 µM (≈ 13.8 µg/mL) in [7]. The MIC was 25 µM (≈ 13.8 µg/mL) in assay [8], 50 µM (≈ 27.7 µg/mL) in assay [9], 6 µM (≈ 3.32 µg/mL) in [10] and 6 µM (≈ 3.32 µg/mL) in assay [11]. For the same compound, the half-maximal cytotoxic concentration (CC50) in assay [5] was found to be 100 µM.
As for `O=C(NCCCNCc1ccc(Oc2ccccc2)cc1)Nc1ccc(C(F)(F)F)cc1`, the MIC in assay [1] is more than 100 µM; in assay [12] it was 25 µM (≈ 11.1 µg/mL); in assay [3], 6 µM (≈ 2.66 µg/mL); in assay [13], more than 100 µM; in assay [4] it was 6 µM (≈ 2.66 µg/mL); in assay [15], 12 µM (≈ 5.32 µg/mL). Besides, the MIC in assay [8] was determined as 25 µM (≈ 11.1 µg/mL); in [16] it was 12 µM (≈ 5.32 µg/mL); in assay [11] it was 6 µM (≈ 2.66 µg/mL); in assay [17] it was 6 µM (≈ 2.66 µg/mL). For the same compound, half-maximal cytotoxicity in assay [14] (CC50) was put at 25 µM.
As for `O=C(NCCCNCc1ccc(-c2ccccc2)cc1)Nc1ccc(C(F)(F)F)cc1`, the MIC in assay [1] is more than 100 µM; in assay [12] it was 25 µM (≈ 10.7 µg/mL); in assay [3] it was 6 µM (≈ 2.56 µg/mL); in assay [13] it was more than 100 µM; in assay [4] it was 6 µM (≈ 2.56 µg/mL); in assay [15] it was 12 µM (≈ 5.13 µg/mL). Besides, the MIC is 25 µM (≈ 10.7 µg/mL) in assay [8], 12 µM (≈ 5.13 µg/mL) in assay [16], 6 µM (≈ 2.56 µg/mL) in assay [11] and more than 100 µM in [23]. Further, the “No. of animals alive” value was found to be 2 in assay [18]; 3 in [19]; 4 in assay [20]; 3 in [21]; 0 in assay [22]. This compound gave a CC50 in [24] of 50 µM.
`CC(C)(C)c1ccc(CNCCCNC(=O)Nc2ccc(C(F)(F)F)cc2)cc1`: the MIC in assay [1] was more than 100 µM; in [2] it was 12 µM (≈ 4.89 µg/mL); in [25], 6 µM (≈ 2.44 µg/mL); in assay [3] it was 6 µM (≈ 2.44 µg/mL); in assay [4], 6 µM (≈ 2.44 µg/mL); in [15], 12 µM (≈ 4.89 µg/mL). Further, the MIC in assay [8] worked out at 25 µM (≈ 10.2 µg/mL); in assay [26], 100 µM (≈ 40.7 µg/mL); in [10] it was 6 µM (≈ 2.44 µg/mL); in [11], 6 µM (≈ 2.44 µg/mL).
